According to ChEMBL document CHEMBL1799996, “Novel C8-linked pyrrolobenzodiazepine (PBD)-heterocycle conjugates that recognize DNA sequences containing an inverted CCAAT box” (2011):

Experiments:
[1] = system: Nucleic Acid; experiment: Binding affinity to calf thymus DNA assessed as change in melting temperature at 5 uM at pH 7 after 4 hrs by thermal denaturation assay; assay type: nucleic-acid assay; conditions: Bos taurus
[2] = system: Nucleic Acid; experiment: Binding affinity to calf thymus DNA assessed as change in melting temperature at 5 uM at pH 7 after 18 hrs by thermal denaturation assay; assay type: nucleic-acid assay; conditions: Bos taurus
[3] = system: Nucleic Acid; experiment: Binding affinity to ICB1 site of human topoisomerase 2alpha promoter after 17 hrs by DNase 1 footprinting assay; assay type: nucleic-acid assay
In short: (§1)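 Reported value is the lowest conjugate concentration that gives a measurable footprint at the respective inverted CCAAT site.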

[4] = system: Nucleic Acid; experiment: Binding affinity to ICB2 site of human topoisomerase 2alpha promoter after 17 hrs by DNase 1 footprinting assay; assay type: nucleic-acid assay; in short: as §1
[5] = Cytotoxicity against human NCI60 cells; assay type: functional
In short: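 NCI 60-cell-line panel. GI50, TGI and LC50 (50% growth inhibition, total growth inhibition and 50% lethality) are given as the mean across all 60 lines.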

Structure (SMILES) | ΔTm [1] [°C] | ΔTm [2] [°C] | Activity [3] [µM] | Activity [4] [µM] | GI50 [5] [µM] | LC50 (50% lethal concentration) [5] [µM] | TGI [5] [µM]
COC(=O)c1cc(NC(=O)c2cc(NC(=O)CCCOc3cc4c(cc3OC)C(=O)N3CCC[C@H]3C=N4)cn2C)cn1C | 14.5 | 15.1 | 1 | 1 | 0.011 | 10 | 0.12
COC(=O)CCCOc1cc2c(cc1OC)C(=O)N1CCC[C@H]1C=N2 | 0.3 | 0.4 |  |  | 1.74 | 46.8 | 11.8
